Where “and” joins values, the source holds several entries; their conditions need not be identical. Equal values may be shown once.
Assays:
MT4 [1] = assay: Cytotoxicity based on the reduction of the viability of mock-infected MT-4 cells using the MTT method; assay type: functional, Homo sapiens
In short: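 Mock-infected MT-4 cells were exposed to compound. Loss of viability was read by the MTT method, and CC50 was derived. Values are the mean of at least three experiments.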

MT4 [2] = assay: Anti-HIV activity based on the protection against HIV-induced cytopathogenicity in MT-4 cells using MTT method; assay type: functional, cell-based, Homo sapiens
In short: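 MT-4 cells challenged with the X4 strain HIV-1 IIIB. Protection from virus-induced cytopathogenicity was read by the MTT method, and EC50 was derived. Values are the mean of at least three experiments.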

[3] = target: T1, C-X-C chemokine receptor type 4 (Homo sapiens, UniProt P61073); assay: (§1) Inhibitory activity based on the inhibition of [Ca2+] mobilization induced by human SDF-1alpha stimulation through CXCR4
In short: (§2)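 CHO cells transfected with CXCR4 were loaded with Fura-2-AM for 1–2 h and then pretreated with analogue. Recombinant human SDF-1α was added 3 min later. [Ca2+]i rise was measured spectrofluorometrically by a modified Fura-2 method, and IC50 was derived from inhibition of mobilization. Values are the mean of two experiments.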

[4] = target: T1, C-X-C chemokine receptor type 4; assay: as §1; in short: as §2; remark: listed apart in the source
[5] = Selectivity index (SI) is determined as the ratio of CC50/EC50; assay type: functional
In short: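 Ratio of CC50 to EC50, both taken from MTT read-outs in MT-4 cells: mock-infected cells for CC50 and HIV-1 IIIB-infected cells for EC50. Each value is the mean of at least three experiments.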

T1 sequence (P61073 whole entry): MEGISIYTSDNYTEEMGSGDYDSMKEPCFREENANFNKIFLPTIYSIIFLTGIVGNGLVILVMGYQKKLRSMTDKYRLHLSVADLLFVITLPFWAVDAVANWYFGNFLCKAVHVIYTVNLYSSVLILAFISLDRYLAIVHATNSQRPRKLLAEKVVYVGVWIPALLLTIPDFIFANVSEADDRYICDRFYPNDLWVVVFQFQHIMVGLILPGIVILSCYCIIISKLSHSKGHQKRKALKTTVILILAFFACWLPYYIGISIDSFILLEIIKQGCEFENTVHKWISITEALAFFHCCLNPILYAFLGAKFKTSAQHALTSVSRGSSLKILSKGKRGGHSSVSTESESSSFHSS

Row | IC50 [3] [µM] | SMILES | CC50 (MT4 [1]) | CC50 (MT4 [1]; Homo sapiens, MT4) [µM] | EC50 (MT4 [2]; mt4) | other results
1 | – | C[C@H]1/C=C\[C@@H](CCCCN)NC(=O)[C@H](CCCCN)NC(=O)[C@H](CCCN=C(N)N)NC(=O)[C@H](Cc2ccc(O)cc2)NC(=O)[C@@H](NC(=O)[C@H](CSC23C[C@H]4C[C@@H](C2)C[C@@H](C3)C4)NC(=O)[C@H](CCCN=C(N)N)NC(=O)[C@@H](N)CCCN=C(N)N)CSSC[C@@H](C(=O)N[C@@H](CCCN=C(N)N)C(N)=O)NC(=O)[C@H](CCCNC(N)=O)NC(=O)[C@H](CCCN=C(N)N)NC(=O)[C@H](Cc2ccc(O)cc2)NC1=O [listing 1 of 2 here] | 57 µM | 49 | – | –
2 | 0.01 | C[C@H]1/C=C\[C@@H](CCCCN)NC(=O)[C@H](CCCCN)NC(=O)[C@H](CCCN=C(N)N)NC(=O)[C@H](Cc2ccc(O)cc2)NC(=O)[C@@H](NC(=O)[C@H](Cc2ccc3ccccc3c2)NC(=O)[C@H](CCCN=C(N)N)NC(=O)[C@@H](N)CCCN=C(N)N)CSSC[C@@H](C(=O)N[C@@H](CCCN=C(N)N)C(N)=O)NC(=O)[C@H](CCCNC(N)=O)NC(=O)[C@H](CCCN=C(N)N)NC(=O)[C@H](Cc2ccc(O)cc2)NC1=O [listing 1 of 2 here] | – | – | 0.0047 µM and 0.0019 µM | IC50 [4]: 0.005 µM
3 | 0.17 | C[C@H]1/C=C\[C@@H](CCCCN)NC(=O)[C@H](CCCCN)NC(=O)[C@H](CCCN=C(N)N)NC(=O)[C@H](Cc2ccc(O)cc2)NC(=O)[C@@H](NC(=O)[C@H](CSC23C[C@H]4C[C@@H](C2)C[C@@H](C3)C4)NC(=O)[C@H](CCCN=C(N)N)NC(=O)[C@@H](N)CCCN=C(N)N)CSSC[C@@H](C(=O)N[C@@H](CCCN=C(N)N)C(N)=O)NC(=O)[C@H](CCCNC(N)=O)NC(=O)[C@H](CCCN=C(N)N)NC(=O)[C@H](Cc2ccc(O)cc2)NC1=O [listing 2 of 2 here] | – | – | 0.0071 µM and 0.017 µM | –
4 | – | C[C@H]1/C=C\[C@@H](CCCCN)NC(=O)[C@H](CCCCN)NC(=O)[C@H](CCCN=C(N)N)NC(=O)[C@H](Cc2ccc(O)cc2)NC(=O)[C@@H](NC(=O)[C@H](Cc2ccc3ccccc3c2)NC(=O)[C@H](CCCN=C(N)N)NC(=O)[C@@H](N)CCCN=C(N)N)CSSC[C@@H](C(=O)N[C@@H](CCCN=C(N)N)C(N)=O)NC(=O)[C@H](CCCNC(N)=O)NC(=O)[C@H](CCCN=C(N)N)NC(=O)[C@H](Cc2ccc(O)cc2)NC1=O [listing 2 of 2 here] | 58 µM | 57 | – | –
5 | – | C[C@H]1/C=C\[C@@H](CCCCN)NC(=O)[C@H](CCCCN)NC(=O)[C@H](CCCN=C(N)N)NC(=O)[C@H](Cc2ccc(O)cc2)NC(=O)[C@@H](NC(=O)[C@H](Cc2ccc3ccccc3c2)NC(=O)[C@H](CCCN=C(N)N)NC(=O)[C@@H](N)CCCN=C(N)N)CSSC[C@@H](C(=O)N[C@@H](CCCN=C(N)N)C(=O)O)NC(=O)[C@H](CCCNC(N)=O)NC(=O)[C@H](CCCN=C(N)N)NC(=O)[C@H](Cc2ccc(O)cc2)NC1=O [listing 1 of 2 here] | 67 µM and 270 µM | – | – | –
6 | 0.036 | C[C@H]1/C=C\[C@@H](CCCCN)NC(=O)[C@H](CCCCN)NC(=O)[C@H](CCCN=C(N)N)NC(=O)[C@H](Cc2ccc(O)cc2)NC(=O)[C@@H](NC(=O)[C@H](CSCc2ccccc2)NC(=O)[C@H](CCCN=C(N)N)NC(=O)[C@@H](N)CCCN=C(N)N)CSSC[C@@H](C(=O)N[C@@H](CCCN=C(N)N)C(N)=O)NC(=O)[C@H](CCCNC(N)=O)NC(=O)[C@H](CCCN=C(N)N)NC(=O)[C@H](Cc2ccc(O)cc2)NC1=O | – | – | 0.045 µM | EC50 (MT4 [2]; Homo sapiens, MT4): 0.067 µM
7 | – | C[C@H]1/C=C\[C@@H](CCCCN)NC(=O)[C@H](CCCCN)NC(=O)[C@@H](CCCN=C(N)N)NC(=O)[C@H](Cc2ccc(O)cc2)NC(=O)[C@@H](NC(=O)[C@H](Cc2c[nH]c3ccccc23)NC(=O)[C@H](CCCN=C(N)N)NC(=O)[C@@H](N)CCCN=C(N)N)CSSC[C@@H](C(=O)N[C@@H](CCCN=C(N)N)C(=O)O)NC(=O)C(CCCNC(N)=O)NC(=O)[C@@H](CCCN=C(N)N)NC(=O)[C@H](Cc2ccc(O)cc2)NC1=O (stereo not given in full) | – | – | – | SI [5]: > 78000
8 | – | C[C@H]1/C=C\[C@@H](CCCCN)NC(=O)[C@H](CCCCN)NC(=O)[C@H](CCCN=C(N)N)NC(=O)[C@H](Cc2ccc(O)cc2)NC(=O)[C@@H](NC(=O)[C@H](Cc2c[nH]c3ccccc23)NC(=O)[C@H](CCCN=C(N)N)NC(=O)[C@@H](N)CCCN=C(N)N)CSSC[C@@H](C(=O)N[C@@H](CCCN=C(N)N)C(N)=O)NC(=O)[C@H](CCCNC(N)=O)NC(=O)[C@H](CCCN=C(N)N)NC(=O)[C@H](Cc2ccc(O)cc2)NC1=O | 58 µM | 56 | – | –
9 | – | Cc1cn([C@H]2C[C@H](N=[N+]=[N-])[C@@H](CO)O2)c(=O)[nH]c1=O [ZIDOVUDINE] | – | 12 | – | EC50 (MT4 [2]; Homo sapiens, MT4): 0.0003 µM; SI [5]: 35000
10 | – | C[C@H]1/C=C\[C@@H](CCCCN)NC(=O)[C@H](CCCCN)NC(=O)[C@H](CCCN=C(N)N)NC(=O)[C@H](Cc2ccc(O)cc2)NC(=O)[C@@H](NC(=O)[C@H](Cc2ccc3ccccc3c2)NC(=O)[C@H](CCCN=C(N)N)NC(=O)[C@@H](N)CCCN=C(N)N)CSSC[C@@H](C(=O)N[C@@H](CCCN=C(N)N)C(=O)O)NC(=O)[C@H](CCCNC(N)=O)NC(=O)[C@H](CCCN=C(N)N)NC(=O)[C@H](Cc2ccc(O)cc2)NC1=O [listing 2 of 2 here] | – | – | < 0.0003 µM and 0.0019 µM | –
